Source: ChEMBL document CHEMBL3351346, “Design, synthesis, structure-function relationship, bioconversion, and pharmacokinetic evaluation of ertapenem prodrugs” (J Med Chem, 2014)

How the values were obtained:
[1] = Stability in pH 2.0 simulated gastric fluid assessed as compound degradation to beta-lactam ring open products at 1 uM after 60 mins by LC-MS/MS method; format: ADME; conditions: read-out: Drug degradation
Outline: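 Incubation was in simulated gastric fluid (SGF, pH 2.0) for 60 min, with loss to the β-lactam ring-opened product measured by LC-MS/MS.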

[2] = Stability in pH 6.5 simulated gastrointestinal fluid assessed as compound remaining at 50 uM after 3 hrs by LC-MS/MS method; format: ADME; conditions: read-out: Stability
Outline: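 Compounds at 50 μM were incubated in fasted-state simulated intestinal fluid (FaSSIF, pH 6.5) for over 3 h. Percent remaining was determined by LC-MS/MS.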

[3] = Stability in pH 7.4 phosphate buffer assessed as compound remaining at 50 uM after 3 hrs by LC-MS/MS method; format: physicochemical; conditions: read-out: Stability
Rattus norvegicus [4] = assay: AUC (0 to 8 hrs) in fasted Sprague-Dawley rat at 10 mg/kg dosed through intraduodenal route by LC-MS/MS method; format: ADME, organism-based, Plasma; set-up: time < 8 hr, dose 10 mg/kg, route intraduodenal; conditions: in vivo, other, 8 h, BLD = below limit of detection
Outline: (§1)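 Prodrugs were given intraduodenally to bypass stomach acid. Plasma was sampled at intervals over 8 h, and parent prodrug, the two monoester metabolites and ertapenem were quantified by LC-MS/MS. The lower limit of quantitation was 5 nM. AUC(0–8) was used, and it differed from AUC(0–∞) by ±20%. Vehicles were 30% Captisol or 0.5% methylcellulose, as solution or suspension depending on compound.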

Rattus norvegicus [5] = assay: AUC (0 to 8 hrs) in fasted Sprague-Dawley rat assessed as 8-OH, C-3 ester level at 10 mg/kg dosed through intraduodenal route by LC-MS/MS method; format: ADME, organism-based, Plasma; set-up: time < 8 hr, dose 10 mg/kg, route intraduodenal; conditions: in vivo, other, BLD = below limit of detection; outline: as §1
Rattus norvegicus [6] = assay: AUC (0 to 8 hrs) in fasted Sprague-Dawley rat assessed as 8-OH, benzoate ester level at 10 mg/kg dosed through intraduodenal route by LC-MS/MS method; format: ADME, organism-based, Plasma; set-up: time < 8 hr, dose 10 mg/kg, route intraduodenal; conditions: in vivo, other, BLD = below limit of detection; outline: as §1
Rattus norvegicus [7] = assay: Oral bioavailability in fasted Sprague-Dawley rat assessed as ertapenem level at 10 mg/kg dosed through intraduodenal route by LC-MS/MS method; format: ADME, organism-based; conditions: in vivo
Outline: (§2)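 After intraduodenal dosing, plasma over 8 h was analysed by LC-MS/MS. Bioavailability was calculated as dose-normalized AUC of ertapenem formed from the prodrug divided by dose-normalized AUC of ertapenem dosed iv. Vehicle was 30% Captisol or 0.5% methylcellulose.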

Rattus norvegicus [8] = assay: Oral bioavailability in fasted Sprague-Dawley rat assessed as ertapenem and monoetser metabolites level at 10 mg/kg dosed through intraduodenal route by LC-MS/MS method; format: ADME, organism-based; conditions: in vivo
Outline: (§3)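 Total absorption followed intraduodenal dosing with LC-MS/MS of plasma over 8 h. It was calculated as the combined dose-normalized AUC of circulating parent prodrug, ertapenem and two monoesters, divided by dose-normalized AUC of ertapenem given iv. Vehicle was 30% Captisol or 0.5% methylcellulose.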

Canis familiaris [9] = assay: AUC (0 to 8 hrs) in fasted Beagle dog at 10 mg/kg dosed through intraduodenal route by LC-MS/MS method; format: ADME, organism-based, Canis lupus familiaris, Plasma; set-up: time < 8 hr, dose 10 mg/kg, route intraduodenal; conditions: in vivo, other, 8 h; outline: as §1
Canis familiaris [10] = assay: AUC (0 to 8 hrs) in fasted Beagle dog assessed as 8-OH, C-3 ester level at 10 mg/kg dosed through intraduodenal route by LC-MS/MS method; format: ADME, organism-based, Canis lupus familiaris, Plasma; set-up: time < 8 hr, dose 10 mg/kg, route intraduodenal; conditions: in vivo, other; outline: as §1
Canis familiaris [11] = assay: AUC (0 to 8 hrs) in fasted Beagle dog assessed as 8-OH, benzoate ester level at 10 mg/kg dosed through intraduodenal route by LC-MS/MS method; format: ADME, organism-based, Canis lupus familiaris, Plasma; set-up: time < 8 hr, dose 10 mg/kg, route intraduodenal; conditions: in vivo, other; outline: as §1
Canis familiaris [12] = assay: Oral bioavailability in fasted Beagle dog assessed as ertapenem level at 10 mg/kg dosed through intraduodenal route by LC-MS/MS method; format: ADME, organism-based, Canis lupus familiaris; conditions: in vivo; outline: as §2
Canis familiaris [13] = assay: Oral bioavailability in fasted Beagle dog assessed as assessed as ertapenem and monoetser metabolites level at 10 mg/kg dosed through intraduodenal route by LC-MS/MS method; format: ADME, organism-based, Canis lupus familiaris; conditions: in vivo; outline: as §3
[14] = Stability in rat plasma assessed as compound remaining at 50 uM at 37 degC after 60 mins by LC-MS/MS method; format: ADME, cell-free; conditions: read-out: Stability
Outline: (§4)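 Prodrugs were incubated in rat or human plasma for 60 min. Disappearance of prodrug and concomitant appearance of ertapenem were followed by LC-MS/MS, and in selected cases monoesters from partial hydrolysis were also monitored. Ertapenem itself was incubated the same way as a control.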

Rattus norvegicus [15] = assay: AUC (0 to 8 hrs) in fasted Sprague-Dawley rat at 7.4 mg/kg dosed through intraduodenal route by LC-MS/MS method; format: ADME, organism-based, Plasma; set-up: time < 8 hr, dose 7.4 mg/kg, route intraduodenal; conditions: in vivo, other, BLD = below limit of detection; outline: as §1
Rattus norvegicus [16] = assay: AUC (0 to 8 hrs) in fasted Sprague-Dawley rat assessed as ertapenem level at 7.4 mg/kg dosed through intraduodenal route by LC-MS/MS method; format: ADME, organism-based, Plasma; set-up: time < 8 hr, dose 7.4 mg/kg, route intraduodenal; conditions: in vivo, other; outline: as §1
Rattus norvegicus [17] = assay: Oral bioavailability in fasted Sprague-Dawley rat assessed as ertapenem level at 7.4 mg/kg dosed through intraduodenal route by LC-MS/MS method; format: ADME, organism-based; conditions: in vivo; outline: as §2
Rattus norvegicus [18] = assay: Oral bioavailability in fasted Sprague-Dawley rat assessed as ertapenem and monoetser metabolites level at 7.4 mg/kg dosed through intraduodenal route by LC-MS/MS method; format: ADME, organism-based; conditions: in vivo; outline: as §3
[19] = AUC (0 to 8 hrs) in fasted Sprague-Dawley rat at 4.41 mg/kg dosed through intraduodenal route by LC-MS/MS method; format: ADME, organism-based; set-up: time < 8 hr, dose 4.41 mg/kg, route intraduodenal; conditions: plasma; outline: as §1
Rattus norvegicus [20] = assay: AUC (0 to 8 hrs) in fasted Sprague-Dawley rat assessed as ertapenem level at 4.41 mg/kg dosed through intraduodenal route by LC-MS/MS method; format: ADME, organism-based, Plasma; set-up: time < 8 hr, dose 4.41 mg/kg, route intraduodenal; conditions: in vivo, other; outline: as §1
Rattus norvegicus [21] = assay: AUC (0 to 8 hrs) in fasted Sprague-Dawley rat assessed as 8-OH, C-3 ester level at 4.41 mg/kg dosed through intraduodenal route by LC-MS/MS method; format: ADME, organism-based, Plasma; set-up: time < 8 hr, dose 4.41 mg/kg, route intraduodenal; conditions: in vivo, other; outline: as §1
Rattus norvegicus [22] = assay: AUC (0 to 8 hrs) in fasted Sprague-Dawley rat assessed as 8-OH, benzoate ester level at 4.41 mg/kg dosed through intraduodenal route by LC-MS/MS method; format: ADME, organism-based, Plasma; set-up: time < 8 hr, dose 4.41 mg/kg, route intraduodenal; conditions: in vivo, other; outline: as §1
Rattus norvegicus [23] = assay: Oral bioavailability in fasted Sprague-Dawley rat assessed as ertapenem level at 4.41 mg/kg dosed through intraduodenal route by LC-MS/MS method; format: ADME, organism-based; conditions: in vivo; outline: as §2
Rattus norvegicus [24] = assay: Oral bioavailability in fasted Sprague-Dawley rat assessed as ertapenem and monoetser metabolites level at 4.41 mg/kg dosed through intraduodenal route by LC-MS/MS method; format: ADME, organism-based; conditions: in vivo; outline: as §3
[25] = Stability in human plasma assessed as compound remaining at 50 uM at 37 degC after 60 mins by LC-MS/MS method; format: ADME, cell-free; conditions: read-out: Stability; outline: as §4
Rattus norvegicus [26] = assay: AUC (0 to 8 hrs) in fasted Sprague-Dawley rat assessed as ertapenem level at 10 mg/kg dosed through intraduodenal route by LC-MS/MS method; format: ADME, organism-based, Plasma; set-up: time < 8 hr, dose 10 mg/kg, route intraduodenal; conditions: in vivo, other; outline: as §1
Canis familiaris [27] = assay: AUC (0 to 8 hrs) in fasted Beagle dog assessed as ertapenem level at 10 mg/kg dosed through intraduodenal route by LC-MS/MS method; format: ADME, organism-based, Canis lupus familiaris, Plasma; set-up: time < 8 hr, dose 10 mg/kg, route intraduodenal; conditions: in vivo, other; outline: as §1

Row | SMILES | degraded at 1 h, 1 µM [1] [%] | remaining at 3 h, 50 µM [2] [%] | remaining at 3 h, 50 µM [3] [%] | AUC (Rattus norvegicus [4]) | AUC (Rattus norvegicus [5]) | AUC (Rattus norvegicus [6]) | F (Rattus norvegicus [7]) [%] | F (Rattus norvegicus [8]) [%] | AUC (Canis familiaris [9]; BLD = below limit of detection) | AUC (Canis familiaris [10]) [µM·h] | AUC (Canis familiaris [11]; BLD = below limit of detection) | F (Canis familiaris [12]) [%] | F (Canis familiaris [13]) [%] | remaining at 1 h, 50 µM [14] [%] | remaining at 1 h, 50 µM [25] [%] | AUC (Rattus norvegicus [26]) [µM·h] | other results
1 | C[C@@H](O)[C@H]1C(=O)N2C(C(=O)OCOC(=O)C(C)(C)C)=C(S[C@@H]3CN[C@H](C(=O)Nc4cccc(C(=O)OCOC(=O)C(C)(C)C)c4)C3)[C@H](C)[C@H]12 | > 25 | > 95 | > 95 | BLD | BLD | BLD | 0.4 | 0.4 | BLD | < 0.1 | BLD | 3 | 3.07 |  |  |  | 
2 | Cc1oc(=O)oc1COC(=O)C1=C(S[C@@H]2CN[C@H](C(=O)Nc3cccc(C(=O)OCc4oc(=O)oc4C)c3)C2)[C@H](C)[C@@H]2[C@@H]([C@@H](C)O)C(=O)N12 | > 25 | > 95 | > 95 |  |  |  |  |  |  |  |  |  |  | 0 |  |  | AUC (Rattus norvegicus [15]): BLD; AUC (Rattus norvegicus [16]): 0.3 µM·h; F (Rattus norvegicus [17]): 0.8%; F (Rattus norvegicus [18]): 0.8%

More lines, main results first:

Row | degraded at 1 h, 1 µM [1] [%] | remaining at 3 h, 50 µM [2] [%] | remaining at 3 h, 50 µM [3] [%] | AUC (Rattus norvegicus [4]) | AUC (Rattus norvegicus [5]) | AUC (Rattus norvegicus [6]) | F (Rattus norvegicus [7]) [%] | F (Rattus norvegicus [8]) [%] | AUC (Canis familiaris [9]; BLD = below limit of detection) | AUC (Canis familiaris [10]) [µM·h] | AUC (Canis familiaris [11]; BLD = below limit of detection) | F (Canis familiaris [12]) [%] | F (Canis familiaris [13]) [%] | remaining at 1 h, 50 µM [14] [%] | remaining at 1 h, 50 µM [25] [%] | AUC (Rattus norvegicus [26]) [µM·h] | SMILES | other results
3 | > 25 | > 95 | > 95 |  |  |  |  |  |  | 2.2 |  | 18.1 | 31.3 |  |  |  | CCOC(=O)C1=C(S[C@@H]2CN[C@H](C(=O)Nc3cccc(C(=O)OCC)c3)C2)[C@H](C)[C@@H]2[C@@H]([C@@H](C)O)C(=O)N12 | AUC(0-t) at 8 h [19]: 0.06 µM·h; AUC (Rattus norvegicus [20]): 1.5 µM·h; AUC (Rattus norvegicus [21]): 0.1 µM·h; AUC (Rattus norvegicus [22]): 0.4 µM·h; F (Rattus norvegicus [23]): 5%; F (Rattus norvegicus [24]): 6.6%; AUC (Canis familiaris [9]): 5 µM·h; AUC (Canis familiaris [11]): 3.3 µM·h
4 | > 25 | > 95 | > 95 | BLD | BLD | BLD | 1.8 | 1.8 | BLD |  | BLD | 3.6 | 3.6 | 1 | 8 | 0.9 | CC(C)C(=O)OCOC(=O)C1=C(S[C@@H]2CN[C@H](C(=O)Nc3cccc(C(=O)OCOC(=O)C(C)C)c3)C2)[C@H](C)[C@@H]2[C@@H]([C@@H](C)O)C(=O)N12 | AUC (Canis familiaris [27]): 2.2 µM·h; AUC (Canis familiaris [10]; BLD = below limit of detection): BLD
5 | > 25 | > 95 | > 95 | BLD | BLD |  | 1.2 | 1.2 |  |  |  |  |  | 0 | 15 | 0.7 | CC(C)C(=O)OCOC(=O)C1=C(S[C@@H]2CN[C@H](C(=O)Nc3cccc(C(=O)[O-])c3)C2)[C@H](C)[C@@H]2[C@@H]([C@@H](C)O)C(=O)N12.[Na+] | 
